Assay results taken from ChEMBL document CHEMBL1122458, “beta-Carbolines as benzodiazepine receptor ligands. 1. Synthesis and benzodiazepine receptor interaction of esters of beta-carboline-3-carboxylic acid” (J Med Chem, 1983).

Experiments:
[1] = target: GABA-A receptor; anion channel; assay: Concentration that inhibits specific [3H]flunitrazepam binding to benzodiazepine receptor in bovine brain
Method in brief: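 Bovine cortex (frozen, -20 °C) homogenized in 50 mM Tris-HCl pH 7.4, spun 48000g 10 min, pellet resuspended; incubated 45 min with 0.2 nM [3H]flunitrazepam (final) and displacers. Rapid filtration over GF-B filters, three ice-cold washes, scintillation counting. Nonspecific binding with 10 µM diazepam. IC50 by log probit analysis, four to six concentrations, each in triplicate.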

[2] = target: GABA-A receptor; anion channel (Mus musculus) (UniProt Q8BHJ7+P26048+Q8QZW7+P50571+Q9R0Y8+P22723+A2AMW3+P62812+Q9JLF1+P26049+P22933+Q9D6F4+P63080+P27681+P16305); assay: In vivo inhibition of specific [3H]flunitrazepam binding in mouse brain 10 minute after iv administration of 15 uM/Kg; format: organism-based
Method in brief: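 Mouse brain ex vivo: specific [3H]flunitrazepam binding measured 10 min after iv dosing at 15 µmol/kg; reported as percent inhibition of specific binding, mean ± SEM of four determinations.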

Structure (SMILES) | IC50 [1] [nM] | inhibition [2] [%]
CCCOC(=O)C1Cc2c([nH]c3ccccc23)CN1 (stereo unspecified) | 4400 | –
CCCCOC(=O)C1Cc2c([nH]c3ccccc23)CN1 (stereo unspecified) | 4800 | –
O=C(O)C1Cc2c([nH]c3ccccc23)CN1 (stereo unspecified) | 22000 | –
CCCCOC(=O)c1cc2c(cn1)[nH]c1ccccc12 | 29 | 54.9
CCOC(=O)C1Cc2c([nH]c3ccccc23)CN1 (stereo unspecified) | 6000 | –
CCCOC(=O)c1cc2c(cn1)[nH]c1ccccc12 | 4.6 | 62.7
O=C(OCc1ccccc1)c1cc2c3ccccc3nc-2c[nH]1 | 21 | 38.4
COC(=O)C1Cc2c([nH]c3ccccc23)CN1 (stereo unspecified) | 250 | 6.1
O=C(OCc1cccnc1)c1cc2c3ccccc3nc-2c[nH]1 | 34 | 49.4
COCCOC(=O)c1cc2c3ccccc3nc-2c[nH]1 | 145 | 34.6
CCOC(=O)c1cc2c(cn1)[nH]c1ccccc12 | 1.4 | 61.7
CN(C)CCOC(=O)c1cc2c3ccccc3nc-2c[nH]1 | 330 | 13.4
COC(=O)c1cc2c(cn1)[nH]c1ccccc12 [BETA-CCM] | 2.5 | 51.2
[2H]C([2H])([2H])OC(=O)c1cc2c(cn1)[nH]c1ccccc12 | 5.3 | –
O=C(OCc1ccccc1)C1Cc2c([nH]c3ccccc23)CN1 (stereo unspecified) | 2700 | –
O=C(OCCF)c1cc2c3ccccc3nc-2c[nH]1 | 27 | 55.3
O=C(O)c1cc2c3ccccc3nc-2c[nH]1 | 7200 | –
N#CCCOC(=O)c1cc2c3ccccc3nc-2c[nH]1 | 27 | 44.4
O=C(OCCCl)c1cc2c3ccccc3nc-2c[nH]1 | 22 | 89
